Here are results for nine molecules from ChEMBL document CHEMBL1126664, “Pyrazoline bisphosphonate esters as novel antiinflammatory and antiarthritic agents” (1993).

One may read the inhibition in vivo as the drop in the measured response relative to a control, in per cent.

Type in all cases: functional
Assay [1] deals with Mus musculus. The assay is described as follows: Inhibition of delayed type hypersensitivity granuloma results at 100 mg/kg in dry weight. The method in brief:
(§1)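 Groups of 10 female CF-1 mice (25 g) were sensitised sc over the inguinal lymph node with mBSA emulsion in Freund's incomplete adjuvant plus dextran. Two mBSA-soaked hydroxyapatite disks were implanted per mouse. Sc dosing ran daily from implantation to day 9, then granulomas were excised for wet and dry weights. Student's paired t test.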

Assay [2] relates to Mus musculus. The assay is described as follows: Inhibition of delayed type hypersensitivity granuloma results at 100 mg/kg in wet weight. The method in brief:
as §1

Assay [3] has as its system Mus musculus. The assay is described as follows: Inhibition of antigen-induced arthritis (AIA) in mice at the dose of 100 mg/kg. The method in brief: (§2)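 Mice were immunised, boosted after 7 days, and challenged 14 days later with 200 μg mBSA in saline into the left rear stifle joint. Dosing was sc in saline at pH 7.0, 5 of 7 days, from challenge (day 0) to day 28. H&E sagittal joint sections were graded 1–5 each for soft tissue inflammation, pannus, and cartilage and bone erosion, then summed (max 20). One-way ANOVA vs vehicle.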

The subject of assay [4] is Rattus norvegicus. The assay is described as follows: Inhibition of rat adjuvant induced polyarthritis (AIP) at the dose of 100 mg/kg in the injected paw. The method in brief: (§3)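 Rats received adjuvant (M. tuberculosis in mineral oil) into the left hindpaw on day 0. Compounds in sterile saline, pH 7.0, were given sc once daily for 28 days, with sc vehicle arthritic controls. Paw volume change in injected and noninjected hindpaws was measured on day 28 by mercury-displacement plethysmography.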

Assay [5] has as its system Rattus norvegicus. The assay is described as follows: Inhibition of rat adjuvant induced arthritis (AIP) at the dose of 15 mg/kg in the non-injected paw. In outline: as §3
Assay [6] relates to Rattus norvegicus. The assay is described as follows: Inhibition of rat adjuvant induced arthritis (AIP) at the dose of 100 mg/kg in the non-injected paw. The method in brief:
as §3

Assay [7] concerns Rattus norvegicus. The assay is described as follows: Inhibition of rat adjuvant induced polyarthritis (AIP) at the dose of 15 mg/kg in the injected paw. The method in brief: as §3
Assay [8] concerns Mus musculus. The assay is described as follows: Inhibition of antigen-induced arthritis (AIA) in mice at the dose of 100 mg/kg in the non-injected paw.
Assay [9] relates to Rattus norvegicus. The assay is described as follows: Inhibition of rat adjuvant-induced arthritis (AIP) at the dose of 100 mg/kg in the non-injected paw. The method in brief:
as §3

Assay [10] deals with Rattus norvegicus. The assay is described as follows: Inhibition of rat adjuvant-induced arthritis (AIP) at the dose of 15 mg/kg in the non-injected paw. In outline:
as §3

For assay [11], the system named is Rattus norvegicus. The assay is described as follows: Inhibition of rat adjuvant induced polyarthritis (AIP) at the dose of 100 mg/kg in the non-injected paw. The method in brief: as §3
Assay [12] deals with Rattus norvegicus. The assay is described as follows: Inhibition of rat adjuvant induced polyarthritis (AIP) at the dose of 15 mg/kg in the non-injected paw. In outline: as §3
Assay [13] has as its system Mus musculus. The assay is described as follows: Inhibition of delayed type hypersensitivity granuloma results at 25 mg/kg in dry weight. In outline:
as §1

Assay [14] deals with Mus musculus. The assay is described as follows: Inhibition of delayed type hypersensitivity granuloma results at 50 mg/kg in dry weight. The method in brief:
as §1

Assay [15] concerns Mus musculus. The assay is described as follows: Inhibition of antigen induced arthritis (AIA) in mice at the dose of 100 mg/kg. The method in brief: as §2
Assay [16] has as its system Rattus norvegicus. The assay is described as follows: Inhibition of rat adjuvant-induced polyarthritis (AIP) at the dose of 15 mg/kg in the non-injected paw. The method in brief: as §3
Assay [17] deals with Rattus norvegicus. The assay is described as follows: Inhibition of rat adjuvant-induced polyarthritis (AIP) at the dose of 100 mg/kg in the non-injected paw. In outline:
as §3

The test system of assay [18] is Mus musculus. The assay is described as follows: Inhibition of delayed type hypersensitivity granuloma results at 50 mg/kg in wet weight. In outline:
as §1

Assay [19] relates to Rattus norvegicus. The assay is described as follows: Inhibition of rat adjuvant-induced polyarthritis (AIP) at the dose of 5 mg/kg in the non-injected paw. The method in brief: as §3
Assay [20] concerns Rattus norvegicus. The assay is described as follows: Inhibition of rat adjuvant induced polyarthritis (AIP) at the dose of 5 mg/kg in the injected paw. In outline: as §3
The subject of assay [21] is Rattus norvegicus. The assay is described as follows: Inhibition of rat adjuvant-induced polyarthritis (AIP) at the dose of 60 mg/kg in the non-injected paw. In outline:
as §3

Assay [22] has as its system Rattus norvegicus. The assay is described as follows: Inhibition of rat adjuvant induced polyarthritis (AIP) at the dose of 60 mg/kg in the injected paw. In outline: as §3
Assay [23] deals with Mus musculus. The assay is described as follows: Inhibition of delayed type hypersensitivity granuloma results at 25 mg/kg in wet weight. The method in brief: as §1
Assay [24] deals with Mus musculus. The assay is described as follows: Inhibition of antigen induced arthritis (AIA) in mice at the dose of 50 mg/kg. In outline: as §2
For assay [25], the system named is Rattus norvegicus. The assay is described as follows: Inhibition of rat adjuvant-induced arthritis (AIP) at the dose of 5 mg/kg in the non-injected paw. The method in brief: as §3
In assay [26] the test system is Rattus norvegicus. The assay is described as follows: Inhibition of rat adjuvant-induced arthritis (AIP) at the dose of 60 mg/kg in the non-injected paw. In outline:
as §3

The subject of assay [27] is Mus musculus. The assay is described as follows: Inhibition of antigen-induced arthritis (AIA) in mice at the dose of 50 mg/kg in the non-injected paw.
The test system of assay [28] is Mus musculus. The assay is described as follows: Inhibition of antigen-induced arthritis (AIA) in mice at the dose of 25 mg/kg in the non-injected paw.
The test system of assay [29] is Mus musculus. The assay is described as follows: Inhibition of delayed type hypersensitivity granuloma at 25 mg/kg in wet weight. The method in brief:
as §1

Molecules are shown by their SMILES.

With `O=C(C1=NNC(P(=O)(O)O)(P(=O)(O)O)C1)c1ccccc1`, the inhibition in vivo at 100 mg/kg stood at 19% in assay [1] and 18% in assay [2].

On to `CCOP(=O)(OCC)C1(P(=O)(OCC)OCC)CC(C(=O)c2ccccc2)=NN1CC(=O)OC`, for which the inhibition in vivo at 100 mg/kg in assay [1] and in assay [2] was 1% in each case.

As for `CCOP(=O)(OCC)C1(P(=O)(OCC)OCC)CC(C(=O)c2ccccc2F)=NN1`, the inhibition in vivo at 100 mg/kg in [1] came out at 17%; in [2], 20%.

For `CCOP(=O)(OCC)C1(P(=O)(OCC)OCC)CC(C(=O)c2ccccc2C)=NN1`, the inhibition in vivo at 100 mg/kg in assay [3] turned out to be 8%; in assay [1], 48%; in assay [4], 9%; in [2] it was 37%; in [6], 66%. Also, the inhibition in vivo at 15 mg/kg in assay [5] was determined as 49%; in [7], 18%.

Consider `CCOP(=O)(OCC)C1(P(=O)(OCC)OCC)CC(C(=O)c2cccc(C)c2)=NN1`, for which the inhibition in vivo at 100 mg/kg in assay [8] is 16%; in assay [1] it was 41%; in [4], 3%; in assay [2], 41%; in assay [9], 50%. Moreover, the inhibition in vivo at 15 mg/kg came out at 6% in assay [7] and 54% in assay [10].

Consider `CCOP(=O)(OCC)C1(P(=O)(OCC)OCC)CC(C(=O)c2ccc(Cl)cc2Cl)=NN1`, for which the inhibition in vivo at 100 mg/kg in assay [3] was 0%; in assay [1], 44%; in [4], 0%; in [11], 12%; in assay [2] it was 55%. Further, the inhibition in vivo at 15 mg/kg was found to be 38% in assay [12] and 3% in [7].

For the molecule `CCOP(=O)(OCC)C1(P(=O)(OCC)OCC)CC(C(=O)c2ccccc2)=NN1C`, the values for the inhibition in vivo at 100 mg/kg in assay [1] and in assay [2] were 8% and 11%, respectively.

Consider `CCOP(=O)(OCC)C1(P(=O)(OCC)OCC)CC(C(=O)C(C)(C)C)=NN1`, for which the inhibition in vivo at 25 mg/kg was 38% in [13] and 46% in assay [23]. In addition, the figures for the inhibition in vivo at 50 mg/kg in assay [14], in assay [18] and in assay [24] were 48%, 51% and 28%, respectively. Further, the inhibition in vivo at 100 mg/kg was 59% in [1]; 21% in [4]; 16% in assay [15]; 76% in assay [17]; 65% in [2]. The results for the inhibition in vivo at 15 mg/kg in assay [16] and in [7] were 55% and 21%, respectively. For the same molecule, the values for the inhibition in vivo at 5 mg/kg in assay [19] and in [20] were 64% and 27%, respectively. Further, the inhibition in vivo at 60 mg/kg in [21] turned out to be 64%; in [22], 38%.

With `CCOP(=O)(OCC)C1(P(=O)(OCC)OCC)CC(C(=O)c2cccc(F)c2)=NN1`, the inhibition in vivo at 100 mg/kg amounted to 55% in assay [8]; 65% in assay [1]; 22% in [4]; 58% in assay [2]; 55% in assay [9]. Also, the inhibition in vivo at 25 mg/kg in [13] worked out at 49%; in assay [28], 42%; in assay [29], 42%. Further, the values for the inhibition in vivo at 50 mg/kg in [14], in assay [18] and in assay [27] were 51%, 45% and 52%, respectively. The inhibition in vivo at 5 mg/kg in assay [25] and in assay [20] was 0% each time. In addition, the results for the inhibition in vivo at 60 mg/kg in [26] and in assay [22] were 46% and 8%, respectively. For the same molecule, the inhibition in vivo at 15 mg/kg was determined as 4% in assay [7] and 46% in assay [10].
